Compound activity: PubChem BioAssay, several laboratories
MPTP inh = inhibitors of mitochondrial permeability transition pore; inhibition, % at 10 µM; AID 602449; isolated mouse mitochondria, Ca2+ swelling absorbance, 30 min; 360,000 tested, 1.4% active;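 active = inhibition of 50% or more, scaled per plate between neutral and stimulator controls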;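 also: 0% = DMSO wells given calcium and 100% = 1 mM EGTA wells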
CHOP inhibitor = blocks CHOP induction under ER stress. 220,000 tested, 3.8% active. AID 2732. inhibition, % at 10 µM. CHO-K1 CHOP-promoter luciferase, tunicamycin-induced, 15-18 h;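 active = compounds that reduced the stress-induced luciferase reporter signal by more than about 70% of percent inhibition, limit read from the data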;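 also: 0% = tunicamycin plus vehicle and 100% = wells without tunicamycin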
WT yeast gro inh = growth inhibition of WT yeast, mitochondrial fusion screen. inhibition, % at 10 µM. mitochondrial fusion phenotypic screen, WT strain. 190,000 tested, 2.1% active; in the data active = inhibition above about 58%; tested in S. cerevisiae
Tb MetRS inh = Trypanosoma brucei MetRS inhibition | purified T. brucei MetRS, ATP depletion, Kinase-Glo luminescence | inhibition, % at 11.9 µM | 360,000 tested, 0.4% active | AID 624268;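 active = inhibition above a per-plate cutoff of the control wells' mean inhibition plus 3 SD, cut at about 5.5% in these data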;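 also: 0% = DMSO wells median and 100% = median of wells with control inhibitor compound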
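Measured by: Kinase-Glo luciferase luminescence reporting remaining unconsumed ATP. Material: purified T. brucei MetRS enzyme. Doses: 11.9 µM compound single dose, 0.9% DMSO. Medium: HEPES buffer containing pyrophosphatase, BSA, spermine, DTT. Times: 15 min preincubation, 2 h reaction, all 25 °C. Reagent: methionine, ATP and bulk E. coli tRNA.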
EBV gp42 block = inhibitors of Epstein-Barr virus glycoprotein 42; 220,000 tested, 0.42% active; AID 1085; Fluorescence polarization binding assay, mP read-out; inhibition, % (tested at 21.74 µM); in the data active = inhibition above about 50%
Target sequence (Q1HVG2 whole entry, looked up): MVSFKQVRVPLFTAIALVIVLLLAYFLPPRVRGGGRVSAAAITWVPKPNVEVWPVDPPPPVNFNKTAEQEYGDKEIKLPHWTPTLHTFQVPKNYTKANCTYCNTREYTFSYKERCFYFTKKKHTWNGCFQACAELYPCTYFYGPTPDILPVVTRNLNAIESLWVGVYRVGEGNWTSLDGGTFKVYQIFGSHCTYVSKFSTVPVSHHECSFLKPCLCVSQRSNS
NR3A LBD binder = NR3A (human) ligand-binding domain modulation; 340,000 tested, 2.5% active; NR3A LBD differential scanning fluorimetry, Tm shift; 0% = protein alone, 100% = glycine-bound protein; AID 1259313; Tm shift relative to glycine control, % at 25 µM;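 active = melting temperature shift of at least 10% of the positive control shift, at one fixed dose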
* = called active by the depositor; . = no result given. The list is not random: actives were taken first. Their share in the collection is about 6.4%.

SMILES | MPTP inh | CHOP inhibitor | WT yeast gro inh | Tb MetRS inh | EBV gp42 block | NR3A LBD binder
Nc1nnc(SCC(=O)Nc2cccc(S(=O)(=O)N3CCOCC3)c2)s1 | -3 | . | . | 0 | . | -2
CCOC(=O)C(C)N1C(=O)S/C(=C\c2ccc(-c3ccccc3C(=O)O)o2)C1=O (configuration not stated) | 1 | . | . | -1 | . | 3
COc1cc(NS(=O)(=O)c2ccc(NC(=S)NC(=O)c3ccco3)cc2)ncn1 | -3 | 18 | -14 | 0 | -19 | -2
CC1(C)CC(=O)C2=C(C1)OC(N)=C(C#N)C2c1cc2c(cc1[N+](=O)[O-])OCO2 (configuration not stated) | 1 | 57 | -25 | 1 | 94* | -5
Cc1ccc(-c2nc3ncccc3o2)cc1NC(=O)c1ccccc1 | 2 | 4 | . | 0 | 0 | -2
CCN(c1ccccc1)S(=O)(=O)c1ccc(NCC2COc3ccccc3O2)nc1 (configuration not stated) | 15 | 85* | 46 | 0 | -20 | -4
CN1CCN(c2ccc(-c3cccc(NC(=O)COc4ccc(Cl)cc4)c3)nn2)CC1 | 0 | . | . | 0 | . | 0
Cc1c(CN(C)C)c2c(n1C)C(=O)c1ccc(Br)cc1-2 | 1 | 11 | -3 | -1 | -4 | -1
CCSc1nnc(NC(=O)c2ccc(Br)s2)s1 | -1 | . | 5 | -1 | -11 | -7
CN1CCN(S(=O)(=O)c2ccc(Sc3nnnn3-c3ccccc3)c([N+](=O)[O-])c2)CC1 | 0 | 107* | 7 | 0 | 6 | 0
O=C(COc1ccccc1[N+](=O)[O-])Nc1ccccc1N1CCCC1 | 6 | 50 | 13 | -1 | 4 | 16*
Cc1ccc(S(=O)(=O)c2cccc(S(=O)(=O)N3CCCC3)c2)cc1S(=O)(=O)N1CCCC1 | 15 | 24 | 6 | -1 | -18 | 4
CC(=O)c1ccc(OC(C)C)c(CSC(=N)N)c1 | 10 | 18 | -11 | 1 | -6 | 1
Cc1cc2ccccc2c(=O)n1CC(=O)NCC(=O)N1CCN(c2cccc(Cl)c2)CC1 | 5 | 89* | -8 | -1 | -23 | -2
c1ccc(Nc2nc(-c3cccnc3)cs2)nc1 | 0 | -14 | -2 | -1 | -24 | 34*
S=c1[nH]nc(-c2cc(-c3ccccc3)n[nH]2)n1/N=C/C=C/c1ccccc1 | 2 | 5 | . | 0 | -12 | 7
O=C(Nc1nnc(C2=COCCO2)o1)c1ccc(Br)cc1 | -2 | . | . | 0 | . | .
CCOc1ccc(NC(=S)NCCCc2ccccc2)cc1 | 1 | 21 | 70* | 3 | -7 | -7
CCN(CC)c1nc(-c2ccccn2)nc(-c2ccccc2)c1C#N | 0 | 58 | 80* | 0 | 4 | -2
CCN(CC(=O)NCc1cccs1)C(=O)c1ccc(S(=O)(=O)Nc2ccccc2C)cc1 | 0 | . | . | 0 | . | 3
Oc1[nH]c2ccccc2c1N=Nc1nc2ccccc2s1 | 5 | -29 | 12 | 0 | 50 | 2
COc1ccc2cc3cc(C(=O)NCCN4CCc5ccccc5C4)oc3nc2c1 | 0 | 24 | -5 | 0 | -15 | 1
O=C(CSc1nc2ccccc2o1)Nc1nc2ccccc2s1 | 10 | -16 | 15 | 1 | -21 | -10
Cc1cc(C)c(S(=O)(=O)N2CCC(C(=O)NCc3ccc(Cl)cc3Cl)CC2)c(C)c1 | 44 | 66 | 75* | -2 | -5 | -7
COc1cccc(CN(CC2CCCO2)S(=O)(=O)c2ccc(-n3cnnn3)c(OC)c2)c1 (configuration not stated) | 0 | 17 | -1 | 0 | 11 | 10*
SMILES | MPTP inh | CHOP inhibitor | WT yeast gro inh | Tb MetRS inh | EBV gp42 block | NR3A LBD binder
CNC(=O)C(=O)N1CCC2(CC1)OCCN2S(=O)(=O)c1ccc(C)cc1 | -2 | . | . | 0 | . | 1
COc1ccc(NC(=O)Cn2nnc(C(=O)NCc3ccccc3OC)c2N)cc1Cl | 3 | 72* | 14 | -1 | -9 | -7
Cc1ccc(CNC(=O)C2CCC(=O)N(CCc3cccc(F)c3)C2)s1 (configuration not stated) | 1 | . | . | 0 | . | 0
O=C(CCCN1C(=O)/C(=C/c2ccccc2Cl)SC1=S)NNC(=O)c1ccc(Cl)cc1 | 6 | 93* | . | -1 | -19 | 0
O=C1N=c2ccccc2=C1c1c(O)n(-c2cccc(F)c2)[nH]c1=O | 21 | 73* | 0 | -1 | 20 | 8
CC(C)C(=O)NC(=S)/C=C1/N(C)c2ccccc2C1(C)C | 1 | -2 | 0 | 0 | -24 | 2
Cc1ccc(N=Nc2c(C)[nH]n(C(N)=S)c2=O)cc1 | -2 | 17 | 56 | 0 | -15 | -16
Cc1ccc2oc3c(c(=O)c2c1)C(c1cccc(Br)c1)N(Cc1ccco1)C3=O (configuration not stated) | 2 | 81* | 18 | -1 | -9 | 1
Cc1ccc(C(=O)c2oc3ccccc3c2NC(=O)c2cc(-c3ccccc3O)n[nH]2)cc1 | 7 | 61 | 25 | 0 | -10 | 31*
Cc1cc2ncn(/N=C/c3ccc([N+](=O)[O-])o3)c2cc1C | 1 | -53 | -5 | -1 | -35 | 10*
CCOc1ccc(NC(=S)NN2C(C)CCCC2C)cc1 (configuration not stated) | 1 | -1 | 5 | 0 | 3 | 12*
O=C(COC(=O)c1ccccc1C(F)(F)F)NC(=O)NCc1ccco1 | 0 | . | . | 0 | . | 0
CCC(C(=O)OCC(=O)NC(=O)NC(C)(C)C)c1ccccc1 (configuration not stated) | -1 | 76* | 4 | 0 | -8 | -2
O=C(O)[C@H](O)[C@@H](O)C(=O)O | 0 | . | . | -1 | . | -1
Cc1ccc(/C=C/C(=O)OCc2nc(N)nc(Nc3ccccc3C)n2)o1 | -1 | 9 | 18 | -1 | 85* | -14
O=C(O)c1ccn(Cn2cnc3ccccc32)n1 | -1 | -45 | -44 | -1 | -16 | -1
CN1c2ccccc2C(O)=C(C(=O)Nc2ccccc2)S1(=O)=O | 0 | -8 | -16 | -1 | -19 | 2
CCNc1nc(SCCOc2ccc(Cl)cc2Cl)nc(N(C)C)n1 | 2 | 91* | 64* | 0 | 9 | -22
C=CCNC(=S)N/N=C/c1ccc(-c2ccc(Br)cc2)o1 | 1 | -31 | 25 | -1 | 8 | 16*
CCN(c1ccccc1)S(=O)(=O)c1ccc(C(=O)Nc2cccc(NC(C)=O)c2)cc1 | -1 | . | . | 0 | . | -4
Cc1c2c(nc3ccccc13)CCC(C(C)(C)C)C2 (configuration not stated) | 5 | 72* | 68* | 1 | -7 | 0
CCCCCOc1ccc(CN2CCOCC2)cc1Cl | -1 | -33 | 42 | -1 | 1 | 0
Oc1cccc2ccc(/C=C/c3ccccc3Br)nc12 | -1 | . | . | 0 | . | 14*
CCOc1ccccc1C(=O)Nc1ccccc1-c1ccccc1 | 4 | 35 | 75* | -1 | -1 | 1
